Results as given in article PMC4715766 (ACS Chemical Biology, 2015).

Key:
[1] = tested on: IMCD3 cells; test: Real-time imaging of mNeonGreen-IFT88 movement; type: cell-based, murine; details: 15 μM
Summary of the method: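 Live IMCD3 cells expressing mNeonGreen-IFT88 were given 15 μM test compound or DMSO for 3 min and imaged in real time. Foci were tracked and classed as anterograde, retrograde or immobile, and their mean velocity and frequency were quantified from at least seven cilia across three independent experiments (± s.e.m.; P < 0.05 or 0.01).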

[2] = tested on: Hh signaling; test: Hh signaling assay; type: cell-based, murine; details: ShhN-conditioned medium and compound for 30 h
[3] = biological target: DYNC2H1 (Homo sapiens, UniProt Q8NCM8); test: DYNC2H1 ATPase assay; type: biochemical
Summary of the method: (§1)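 Purified N-terminally SBP- and SNAP-tagged full-length human heavy chains; hydrolysis of γ-32P ATP measured at 37 °C under conditions kept linear from enzyme reaction curves. Single-dose screens used 50 μM in both assays (about 25 nM γ-32P ATP, duplicates), or 50 μM for DYNC1H1 and 15 μM for DYNC2H1 (two experiments). IC50 calculated from dose-response curves run in triplicate.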

[4] = tested on: NIH-3T3 cell-derived line; test: Ciliogenesis assay; type: cell-based, murine; details: 30 μM; 24 h
Summary of the method: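 NIH-3T3-derived cells were exposed to the test compound at 30 μM for 24 h, then fixed and immunostained for ARL13B. Primary cilium length was taken as the mean number of ARL13B-positive pixels per cell over at least 6 fields of view, about 800 cells per condition, reported ± s.e.m.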

[5] = biological target: DYNC1H1 (Homo sapiens, UniProt Q14204); test: DYNC1H1 ATPase assay; type: biochemical
Summary of the method: as §1

Chain of DYNC2H1 (Q8NCM8 whole entry): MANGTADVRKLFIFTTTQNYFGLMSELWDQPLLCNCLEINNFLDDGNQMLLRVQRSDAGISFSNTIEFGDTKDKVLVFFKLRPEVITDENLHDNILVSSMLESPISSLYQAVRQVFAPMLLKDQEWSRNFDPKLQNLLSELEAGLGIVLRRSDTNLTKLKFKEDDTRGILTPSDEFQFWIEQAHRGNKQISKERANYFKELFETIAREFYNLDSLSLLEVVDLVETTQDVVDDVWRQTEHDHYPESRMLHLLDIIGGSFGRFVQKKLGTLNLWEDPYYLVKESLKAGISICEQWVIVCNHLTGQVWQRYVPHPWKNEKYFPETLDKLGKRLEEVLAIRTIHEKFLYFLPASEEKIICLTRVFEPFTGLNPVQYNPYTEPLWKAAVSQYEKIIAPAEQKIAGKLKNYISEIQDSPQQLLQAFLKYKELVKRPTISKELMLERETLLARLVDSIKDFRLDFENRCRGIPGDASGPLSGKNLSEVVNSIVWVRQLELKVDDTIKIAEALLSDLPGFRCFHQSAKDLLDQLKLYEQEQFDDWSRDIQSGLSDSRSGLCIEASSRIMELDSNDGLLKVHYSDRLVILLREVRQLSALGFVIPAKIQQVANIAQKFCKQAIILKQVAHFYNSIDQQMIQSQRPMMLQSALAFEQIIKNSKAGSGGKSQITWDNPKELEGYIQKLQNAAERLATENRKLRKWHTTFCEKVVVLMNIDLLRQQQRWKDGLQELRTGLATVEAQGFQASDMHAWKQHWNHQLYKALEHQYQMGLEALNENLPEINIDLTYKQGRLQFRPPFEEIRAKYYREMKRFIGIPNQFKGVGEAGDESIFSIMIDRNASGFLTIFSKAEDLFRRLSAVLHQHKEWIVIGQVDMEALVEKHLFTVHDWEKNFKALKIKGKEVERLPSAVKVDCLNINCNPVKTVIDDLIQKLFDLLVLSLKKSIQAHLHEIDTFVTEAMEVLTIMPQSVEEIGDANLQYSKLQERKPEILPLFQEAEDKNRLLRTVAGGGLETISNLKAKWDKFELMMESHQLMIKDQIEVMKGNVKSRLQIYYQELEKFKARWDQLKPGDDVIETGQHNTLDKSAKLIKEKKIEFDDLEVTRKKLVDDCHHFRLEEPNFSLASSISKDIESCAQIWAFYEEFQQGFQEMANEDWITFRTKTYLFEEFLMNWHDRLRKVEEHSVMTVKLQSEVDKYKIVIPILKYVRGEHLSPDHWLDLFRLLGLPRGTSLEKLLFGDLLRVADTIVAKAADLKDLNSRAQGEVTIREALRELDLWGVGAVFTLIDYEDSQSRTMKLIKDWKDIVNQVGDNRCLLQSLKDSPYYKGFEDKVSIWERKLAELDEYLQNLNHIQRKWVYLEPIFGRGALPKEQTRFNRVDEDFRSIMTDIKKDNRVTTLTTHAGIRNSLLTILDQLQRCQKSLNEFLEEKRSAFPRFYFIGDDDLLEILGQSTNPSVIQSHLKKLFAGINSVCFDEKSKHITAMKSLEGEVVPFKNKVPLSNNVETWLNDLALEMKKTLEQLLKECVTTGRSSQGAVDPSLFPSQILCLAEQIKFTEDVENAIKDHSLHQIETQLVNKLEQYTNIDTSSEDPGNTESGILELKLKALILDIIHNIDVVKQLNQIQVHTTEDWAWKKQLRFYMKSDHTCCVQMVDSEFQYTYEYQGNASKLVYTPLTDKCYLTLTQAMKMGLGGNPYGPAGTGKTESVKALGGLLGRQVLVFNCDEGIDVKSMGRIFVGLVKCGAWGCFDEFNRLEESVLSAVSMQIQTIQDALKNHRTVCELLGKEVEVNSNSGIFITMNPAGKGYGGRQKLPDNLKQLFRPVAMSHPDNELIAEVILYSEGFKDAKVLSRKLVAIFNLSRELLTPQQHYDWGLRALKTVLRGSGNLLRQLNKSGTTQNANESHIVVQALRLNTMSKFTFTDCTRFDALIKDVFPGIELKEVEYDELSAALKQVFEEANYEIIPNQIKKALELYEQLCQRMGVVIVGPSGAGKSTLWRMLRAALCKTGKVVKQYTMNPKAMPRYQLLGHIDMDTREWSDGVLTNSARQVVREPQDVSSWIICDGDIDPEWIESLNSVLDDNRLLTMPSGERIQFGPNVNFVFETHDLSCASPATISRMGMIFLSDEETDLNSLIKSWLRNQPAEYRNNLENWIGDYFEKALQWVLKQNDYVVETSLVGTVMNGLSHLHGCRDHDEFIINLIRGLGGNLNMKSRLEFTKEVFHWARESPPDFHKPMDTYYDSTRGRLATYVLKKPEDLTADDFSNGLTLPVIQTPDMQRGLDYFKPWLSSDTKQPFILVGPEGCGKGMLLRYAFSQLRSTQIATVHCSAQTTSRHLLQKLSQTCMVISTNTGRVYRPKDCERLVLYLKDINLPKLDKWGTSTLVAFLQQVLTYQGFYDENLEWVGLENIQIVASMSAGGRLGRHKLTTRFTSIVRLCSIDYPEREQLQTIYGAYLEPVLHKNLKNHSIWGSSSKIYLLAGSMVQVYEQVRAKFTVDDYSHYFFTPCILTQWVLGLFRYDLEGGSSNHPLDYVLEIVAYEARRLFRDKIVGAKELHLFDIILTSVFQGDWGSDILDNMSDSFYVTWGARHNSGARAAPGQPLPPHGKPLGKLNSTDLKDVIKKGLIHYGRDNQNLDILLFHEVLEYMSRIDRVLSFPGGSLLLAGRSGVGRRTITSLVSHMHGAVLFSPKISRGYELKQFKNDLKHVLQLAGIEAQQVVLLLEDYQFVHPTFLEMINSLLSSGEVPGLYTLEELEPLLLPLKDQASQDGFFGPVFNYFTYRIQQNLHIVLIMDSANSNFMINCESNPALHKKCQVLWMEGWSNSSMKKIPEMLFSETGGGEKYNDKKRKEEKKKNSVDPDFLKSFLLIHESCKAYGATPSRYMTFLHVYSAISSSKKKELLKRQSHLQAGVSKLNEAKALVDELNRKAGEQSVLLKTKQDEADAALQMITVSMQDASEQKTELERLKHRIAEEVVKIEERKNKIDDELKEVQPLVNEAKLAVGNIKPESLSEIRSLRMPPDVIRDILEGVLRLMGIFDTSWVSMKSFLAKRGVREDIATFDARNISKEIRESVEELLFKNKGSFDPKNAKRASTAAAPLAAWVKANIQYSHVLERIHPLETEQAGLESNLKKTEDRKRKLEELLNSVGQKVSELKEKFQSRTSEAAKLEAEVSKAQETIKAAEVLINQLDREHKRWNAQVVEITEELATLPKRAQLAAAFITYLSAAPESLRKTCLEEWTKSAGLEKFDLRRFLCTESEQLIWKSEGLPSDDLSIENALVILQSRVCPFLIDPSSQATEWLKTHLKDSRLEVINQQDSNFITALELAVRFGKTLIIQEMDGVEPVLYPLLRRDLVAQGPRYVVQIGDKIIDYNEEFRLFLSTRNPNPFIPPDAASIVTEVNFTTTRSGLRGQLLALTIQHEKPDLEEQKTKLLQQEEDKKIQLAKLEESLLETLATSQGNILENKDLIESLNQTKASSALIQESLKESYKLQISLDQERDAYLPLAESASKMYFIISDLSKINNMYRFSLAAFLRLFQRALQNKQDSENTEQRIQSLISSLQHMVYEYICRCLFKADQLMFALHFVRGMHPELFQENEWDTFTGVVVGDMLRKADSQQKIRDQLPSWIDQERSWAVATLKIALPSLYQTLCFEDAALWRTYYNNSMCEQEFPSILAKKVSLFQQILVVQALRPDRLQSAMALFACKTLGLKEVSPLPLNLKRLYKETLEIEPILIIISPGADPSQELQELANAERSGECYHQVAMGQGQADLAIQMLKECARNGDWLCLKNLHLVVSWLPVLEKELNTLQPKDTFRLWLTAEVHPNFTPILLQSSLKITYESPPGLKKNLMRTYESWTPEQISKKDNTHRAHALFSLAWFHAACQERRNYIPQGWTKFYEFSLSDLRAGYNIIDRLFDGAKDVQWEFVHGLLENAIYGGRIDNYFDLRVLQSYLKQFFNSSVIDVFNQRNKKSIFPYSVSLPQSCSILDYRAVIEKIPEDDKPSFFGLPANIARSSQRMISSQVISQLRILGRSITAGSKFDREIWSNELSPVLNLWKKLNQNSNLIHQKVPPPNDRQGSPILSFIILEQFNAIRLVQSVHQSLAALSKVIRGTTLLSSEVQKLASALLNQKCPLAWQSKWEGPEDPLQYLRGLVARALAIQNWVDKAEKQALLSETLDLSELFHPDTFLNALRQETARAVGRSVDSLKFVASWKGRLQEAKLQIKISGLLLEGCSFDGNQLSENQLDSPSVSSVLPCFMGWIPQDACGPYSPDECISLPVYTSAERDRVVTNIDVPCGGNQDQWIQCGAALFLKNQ

Row | IC50 [3] [µM] | IC50 [5] [µM] | SMILES | time to disruption of ciliary transport [1] [min] | inhibition of Hh signaling [2] | inhibition of ciliogenesis / primary cilium length [4]
1 |  |  | Cc1ccc(COc2ccc3c(c2)NC(=C(C#N)C(=O)c2ccc(Cl)cc2Cl)NC3=O)cc1 [analog 37] | ≤ 3 |  | 
2 | 21 | 130 | CC(C)Oc1ccc2c(c1)NC(=C(C#N)C(=O)c1ccc(Cl)cc1Cl)NC2=O [analog 18] |  | Dose-dependent inhibition of Hh signaling | Inhibition of ciliogenesis
